The test system of experiment [1] is Cavia porcellus. In words: Evaluation of bronchodilator activity at dose 60 mg/kg perorally 1 hr prior to histamine aerosol exposure. Type of experiment: functional. To be noted: route oral. The method in brief: (§1)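 Guinea pigs received drug po, dissolved in 1 N HCl or suspended in vehicle, 1 h before challenge. The challenge was 0.4% aqueous histamine nebulized at 6 psi into a closed chamber. Respiratory status was scored 0–4 (4 = unconsciousness). Percent protection compares the total score of 8 treated animals with a control group of 8 (control = 0, complete protection = 100), giving a single value.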

The subject of experiment [2] is Cavia porcellus. Put plainly: Respiratory status of guinea pigs exposed to histamine aerosol expressed as percent protection 2 hr at a dose of 60 mg/kg (po).
For experiment [3], the system named is Cavia porcellus. Put plainly: Respiratory status of guinea pigs exposed to histamine aerosol expressed as percent protection at a dose of 30 mg/kg (po). Type of experiment: functional. The method in brief: as §1
For experiment [4], the system named is Cavia porcellus. In words: Respiratory status of guinea pigs exposed to histamine aerosol expressed as percent protection at a dose of 3 mg/kg (po). Type of experiment: functional. A digest of the protocol:
as §1

The test system of experiment [5] is Cavia porcellus. Put plainly: Respiratory status of guinea pigs exposed to histamine aerosol expressed as percent protection at a dose of 10 mg/kg (po). It counts as functional. A digest of the protocol:
as §1

Experiment [6] relates to Cavia porcellus. Put plainly: Respiratory status of guinea pigs exposed to histamine aerosol expressed as percent protection 8 hr at a dose of 60 mg/kg (po).
Experiment [7] deals with Cavia porcellus. Put plainly: Respiratory status of guinea pigs exposed to histamine aerosol expressed as percent protection 4 hr at a dose of 60 mg/kg (po).
The subject of experiment [8] is Cavia porcellus. In words: Respiratory status of guinea pigs exposed to histamine aerosol expressed as percent protection at a dose of 60 mg/kg (po). Type of experiment: functional. A digest of the protocol:
as §1

The test system of experiment [9] is Rattus norvegicus. Put plainly: Evaluation of antiulcer activity (% decrease in total number of lesions in cold-restraint, stressed rats) at peroral dose 10 mg/kg. It counts as functional. To be noted: route oral. A digest of the protocol: (§2)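 Nonfasted female Sprague–Dawley rats (90–120 g) were immobilized supine and held at 12 °C for 3 h to induce gastric ulceration. Drug was suspended in saline with 10 g/L carboxymethylcellulose and 1 g/L Tween 80 and given po or ip 3 h before stress. Rats were then killed and stomachs removed. Readout: percent decrease in total lesion number versus controls. Active: p ≤ 0.05.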

In experiment [10] the test system is Rattus norvegicus. Put plainly: Evaluation of antiulcer activity( percent decrease in total number of lesions in cold-restraint, stressed rats) at intraperitoneal dose at 100 mg/kg; Inactive. It counts as functional. The method in brief: as §2
Experiment [11] relates to Rattus norvegicus. In words: Evaluation of antiulcer activity( percent decrease in total number of lesions in cold-restraint, stressed rats) at intraperitoneal dose at 32 mg/kg; Inactive. Type of experiment: functional. A digest of the protocol: as §2
Experiment [12] relates to Rattus norvegicus. In words: Evaluation of antiulcer activity( percent decrease in total number of lesions in cold-restraint, stressed rats) at intraperitoneal dose at 100 mg/kg; Active. Type of experiment: functional. The method in brief: as §2
The test system of experiment [13] is Cavia porcellus. Put plainly: Respiratory status of guinea pigs exposed to histamine aerosol expressed as percent protection 2 hr at a dose of 60 mg/kg (po). Type of experiment: functional. The method in brief:
(§3)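 Duration study in guinea pigs: 60 mg/kg po given 2, 4 or 8 h before exposure to aerosol from 0.4% aqueous histamine nebulized at 6 psi in a closed chamber. Respiratory distress was scored 0–4. Percent protection compares the total score of 8 treated animals with 8 controls (control = 0, complete protection = 100).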

Experiment [14] relates to Cavia porcellus. In words: Respiratory status of guinea pigs exposed to histamine aerosol expressed as percent protection 8 hr at a dose of 60 mg/kg (po). Type of experiment: functional. The method in brief:
as §3

Experiment [15] deals with Rattus norvegicus. In words: Evaluation of antiulcer activity (percent decrease in total number of lesions in cold-restraint, stressed rats) at peroral dose 10 mg/kg; Active. Type of experiment: functional. To be noted: route oral. The method in brief: as §2
For experiment [16], the system named is Cavia porcellus. In words: Respiratory status of guinea pigs exposed to histamine aerosol expressed as percent protection 4 hr at a dose of 60 mg/kg (po). Type of experiment: functional. A digest of the protocol:
as §3

The subject of experiment [17] is Rattus norvegicus. Put plainly: Evaluation of antiulcer activity (percent decrease in total number of lesions in cold-restraint, stressed rats) at peroral dose 10 mg/kg; Inactive. The note with it: route oral.
For experiment [18], the system named is Rattus norvegicus. Put plainly: Evaluation of antiulcer activity (percent decrease in total number of lesions in cold-restraint, stressed rats) at intraperitoneal dose at 100 mg/kg; Inactive. It counts as functional. The method in brief: as §2
Experiment [19] deals with Rattus norvegicus. In words: Evaluation of antiulcer activity (percent decrease in total number of lesions in cold-restraint, stressed rats) at intraperitoneal dose at 100 mg/kg; Active. Type of experiment: functional. The method in brief:
as §2

Experiment [20] concerns Cavia porcellus. In words: Evaluation of bronchodilator activity at dose 60 mg/kg perorally 1 hr prior to histamine aerosol exposure; 20-30. The note with it: route oral. It counts as functional. A digest of the protocol: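 Guinea pigs got 60 mg/kg po, either dissolved in 1 N HCl or suspended in vehicle; controls got vehicle. After 1 h each was challenged with histamine aerosol: 0.4% aqueous histamine nebulized at 6 psi into a closed chamber. Respiration was scored 0–4, with 4 being unconsciousness. Percent protection came from comparing the total score of eight treated animals with a control group of eight, giving a single value.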

In experiment [1], `Oc1ncncc1Oc1ccccc1Cl` returned a Protection of 13%.

Take `Oc1ncc(Oc2ccc(Cl)cc2)cn1`: the Protection is on record as 94% in experiment [2]; 71% in experiment [3]; 22% in experiment [4]; 37% in experiment [5]; 92% in [1]; 88% in [6]. Besides, the Protection in [7] is on record as 94%; in experiment [8], 92%. Moreover, the Decrease worked out at 7% in experiment [9] and 0% in experiment [10].

In the case of `Oc1ncncc1Oc1cccc(Cl)c1`, in [11], the Decrease amounted to 18%. Further, the Protection in experiment [1] stood at 13%.

As to `COc1ccc(Oc2cncnc2O)cc1`, the Protection in [1] turned out to be 26%. The compound further came in with a Decrease in experiment [9] of 0%.

`Cc1cc(C)cc(Oc2cnc(O)nc2)c1`: the results for the Decrease in experiment [12] and in experiment [9] were 53% and 50%, respectively. For the same compound, the Protection in [1] worked out at 38%.

For `Cc1ccc(Oc2cnc(O)nc2)cc1`, the Protection in [13] turned out to be 86%; in experiment [3] it was 81%; in [14], 10%; in experiment [4] it was 2%; in [5], 18%; in [1] it was 86%. Moreover, the values for the Protection in experiment [8] and in experiment [16] were 86% and 8%, respectively. The Decrease in [15] came to 57%; in experiment [10] it was 0%.

For `Oc1ncc(Oc2ccc(Cl)cc2Cl)cn1`, the Protection in [1] is given as 47%. For the same compound, the Decrease in experiment [9] is listed as 22%; in experiment [10], 19%.

In turn, `Cc1ccc(Oc2cnc(O)nc2)cc1C` registered a Protection in [1] of 14%. The Decrease came out at 54% in [9] and 53% in experiment [10].

On to `Cc1cccc(Oc2cnc(O)nc2O)c1`, for which the Decrease in [12] is 67%; in experiment [9] it was 0%. The same compound displayed a Protection in [1] of 7%.

Take `CSc1ccc(Oc2cnc(O)nc2)cc1`: in experiment [1], the Protection is given as 55%. Besides, the Decrease in experiment [9] and in [10] was 0% throughout.

As for `Oc1ncc(Oc2ccccc2)cn1`, the results for the Decrease in experiment [12] and in [15] were 81% and 37%, respectively. This compound had a Protection in experiment [1] of 28%.

On to `Cc1ccccc1Oc1cnc(O)nc1`, for which the Protection in experiment [1] amounted to 6%. In addition, the Decrease is listed as 0% in experiment [9] and 25% in [10].

Take `COc1ccc(Oc2cnc(O)nc2)cc1`: the Protection in [1] turned out to be 45%. The Decrease in experiment [9] and in experiment [10] was 0% in each case.

The compound `CCc1ccc(Oc2cnc(O)nc2)cc1` came in with a Protection in [1] of 98%. In addition, the Decrease in [9] is 0%; in experiment [10], 27%.

Take `CCc1cccc(Oc2cnc(O)nc2)c1`: the Decrease was 53% in experiment [12] and 28% in experiment [9]. In experiment [1], this compound gave a Protection of 3%.

For `Cc1cc(Oc2cnc(O)nc2)ccc1Cl`, the Protection in experiment [1] turned out to be 6%. Also, the figures for the Decrease in [9] and in [10] were 0% and 14%, respectively.

In experiment [1], `Oc1ncncc1Oc1ccccc1` returned a Protection of 23%. This compound also had a Decrease in experiment [9] of 0%.

`Cc1cccc(Oc2cncnc2O)c1` showed a Protection in experiment [1] of 28%. Moreover, the Decrease in [9] was 0%.

In [1], `Oc1ncc(Oc2ccc(Br)cc2)cn1` showed a Protection of 90%. Besides, the Decrease in experiment [9] and in experiment [10] was 0% throughout.

In [1], `Oc1ncc(Oc2cccc(Cl)c2)cn1` gave a Protection of 22%. For the same compound, the Decrease in [9] amounted to 22%; in experiment [10], 0%.

On to `COc1cccc(Oc2cncnc2O)c1`, for which the Protection in experiment [1] is on record as 7%. In experiment [9], this compound yielded a Decrease of 0%.

On to `Oc1ncc(Sc2ccc(Cl)cc2)cn1`, for which the Protection in experiment [1] is 63%.

Turning to `Oc1ncc(Oc2ccccc2)c(O)n1`, the Protection in [1] amounted to 25%. Further, the Decrease in [9] is given as 22%.

`Oc1ncncc1Oc1ccc(Cl)c(Cl)c1` yielded a Protection in experiment [1] of 45%.

As to `Oc1ncc(Sc2ccccc2)cn1`, in [1], the Protection is recorded as 23%. The Decrease is 45% in experiment [9] and 47% in [10].

Regarding `Cc1ccc(Oc2cnc(O)nc2)c(C)c1`, the Decrease in [17] turned out to be 6%; in [10], 0%.

Turning to `Oc1ncc(Oc2ccc(Cl)cc2)c(O)n1`, the Protection in experiment [1] was determined as 50%. The compound also showed a Decrease in [9] of 35%.

With `Cc1ccc(Oc2cnc(O)nc2O)cc1`, the Protection in [1] turned out to be 35%. This compound returned a Decrease in [9] of 0%.

`Oc1ncc(Oc2cccc(C(F)(F)F)c2)cn1` displayed a Protection in experiment [1] of 26%. In experiment [9], this compound showed a Decrease of 39%.

`CC(C)c1ccc(Oc2cnc(O)nc2)cc1`: in [1], the Protection was 0%. For the same compound, the Decrease in experiment [9] worked out at 0%; in experiment [10], 9%.

`Oc1ncncc1Oc1ccc(F)cc1`: in experiment [1], the Protection came to 80%. Further, the Decrease in experiment [9] is 28%.

In turn, `Oc1ncc(Oc2ccc(F)cc2)cn1` showed a Protection in experiment [1] of 66%. For the same compound, the Decrease in experiment [9] and in experiment [10] was 0% in each case.

In the case of `COc1cccc(Oc2cnc(O)nc2)c1`, the Decrease stood at 82% in experiment [12] and 55% in experiment [9]. Further, the Protection in experiment [1] came out at 3%.

Consider `C[S+]([O-])c1ccc(Oc2cnc(O)nc2)cc1` (configuration not stated), for which, in [1], the Protection was found to be 10%. The Decrease in experiment [9] came to 50%; in experiment [10] it was 0%.

In [18], `Oc1ncncc1Oc1ccc(Cl)cc1` registered a Decrease of 0%. This compound displayed a Protection in [1] of 92%.

Compound `Cc1ccc(Oc2cncnc2O)cc1` showed a Protection in experiment [1] of 92%. In addition, the Decrease in experiment [9] is 27%.

As to `Cc1cccc(Sc2cnc(O)nc2)c1`, the figures for the Decrease in experiment [19] and in experiment [17] were 78% and 0%, respectively.

For `Cc1ccc(Sc2cnc(O)nc2)cc1`, the figures for the Decrease in experiment [12] and in experiment [9] were 64% and 18%, respectively. In experiment [1], this compound showed a Protection of 26%.

`Cn1c(=O)c2nc[nH]c2n(C)c1=O.O` [THEOPHYLLINE]: the Protection in experiment [20] is given as 20%.

Turning to `Cc1cccc(Oc2cnc(=O)[nH]c2)c1` [TOLIMIDONE], the Decrease in [12] is reported as 70%; in experiment [15], 38%. The Protection in experiment [1] was 3%.

(Values after ChEMBL document CHEMBL1121507, “Bronchodilator and antiulcer phenoxypyrimidinones” (1980).)
